In ChEMBL document CHEMBL2163344, “Immunomodulatory properties of novel nucleotide oligomerization domain 2 (nod2) agonistic desmuramyldipeptides” (J Med Chem, 2012) one finds Activity data, which are given here for 8 compounds.

Calls of active or inactive are those of the source. No cut-off for these calls is given here.

What all share (type): functional, cell-based
For test [1], the target named is Nucleotide-binding oligomerization domain-containing protein 2 (Homo sapiens) (UniProt Q9HC29). As to the kind of experiment: Agonist activity at human Nod2 expressed in HEK293-blue cells assessed as increase in NF-kappaB transcriptional activity at 20 uM incubated for 18 hrs using quanti blue assay based SEAP reporter gene assay. In a few lines: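 HEK-Blue Nod2 cells (HEK293 stably coexpressing human Nod2 and NF-κB-inducible SEAP) at 1 × 10^6 cells/mL, treated 18 h with 20 μM compound. Supernatant SEAP measured with QUANTI-Blue, 3 h at 37 °C, absorbance 640 nm. Duplicates in three independent experiments, compared with untreated cells.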
Chain of Nucleotide-binding oligomerization domain-containing protein 2 (Homo sapiens) (Q9HC29 whole entry, the tested form may be a part): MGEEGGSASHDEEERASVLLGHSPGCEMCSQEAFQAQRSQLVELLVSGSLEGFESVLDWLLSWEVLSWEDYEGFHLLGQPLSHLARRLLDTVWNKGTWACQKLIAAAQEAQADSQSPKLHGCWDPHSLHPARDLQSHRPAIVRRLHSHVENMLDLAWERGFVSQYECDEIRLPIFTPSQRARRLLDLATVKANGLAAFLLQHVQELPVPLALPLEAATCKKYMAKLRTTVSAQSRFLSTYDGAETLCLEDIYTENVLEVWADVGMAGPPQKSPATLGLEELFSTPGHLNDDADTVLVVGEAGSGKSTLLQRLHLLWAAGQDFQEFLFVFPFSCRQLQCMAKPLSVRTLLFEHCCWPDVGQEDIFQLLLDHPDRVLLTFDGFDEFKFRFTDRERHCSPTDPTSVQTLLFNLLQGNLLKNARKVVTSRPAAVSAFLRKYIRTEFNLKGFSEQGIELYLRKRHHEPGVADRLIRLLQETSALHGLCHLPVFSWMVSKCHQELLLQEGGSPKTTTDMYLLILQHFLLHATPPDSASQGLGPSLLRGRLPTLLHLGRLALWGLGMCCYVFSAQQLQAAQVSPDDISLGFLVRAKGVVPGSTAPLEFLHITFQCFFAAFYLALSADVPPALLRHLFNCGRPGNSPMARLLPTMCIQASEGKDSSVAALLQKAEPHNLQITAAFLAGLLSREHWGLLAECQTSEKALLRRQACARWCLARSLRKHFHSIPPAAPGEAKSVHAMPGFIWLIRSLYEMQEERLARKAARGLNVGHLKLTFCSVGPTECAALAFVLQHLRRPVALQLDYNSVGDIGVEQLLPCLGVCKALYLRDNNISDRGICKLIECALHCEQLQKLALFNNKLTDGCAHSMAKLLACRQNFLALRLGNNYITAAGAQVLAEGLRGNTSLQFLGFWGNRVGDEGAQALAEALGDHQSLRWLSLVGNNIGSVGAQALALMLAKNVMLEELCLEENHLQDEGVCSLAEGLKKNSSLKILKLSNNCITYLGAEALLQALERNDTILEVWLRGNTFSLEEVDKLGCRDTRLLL

The target in test [2] is T1, Toll-like receptor 7 (Homo sapiens) (UniProt Q9NYK1).
T1 sequence (whole entry): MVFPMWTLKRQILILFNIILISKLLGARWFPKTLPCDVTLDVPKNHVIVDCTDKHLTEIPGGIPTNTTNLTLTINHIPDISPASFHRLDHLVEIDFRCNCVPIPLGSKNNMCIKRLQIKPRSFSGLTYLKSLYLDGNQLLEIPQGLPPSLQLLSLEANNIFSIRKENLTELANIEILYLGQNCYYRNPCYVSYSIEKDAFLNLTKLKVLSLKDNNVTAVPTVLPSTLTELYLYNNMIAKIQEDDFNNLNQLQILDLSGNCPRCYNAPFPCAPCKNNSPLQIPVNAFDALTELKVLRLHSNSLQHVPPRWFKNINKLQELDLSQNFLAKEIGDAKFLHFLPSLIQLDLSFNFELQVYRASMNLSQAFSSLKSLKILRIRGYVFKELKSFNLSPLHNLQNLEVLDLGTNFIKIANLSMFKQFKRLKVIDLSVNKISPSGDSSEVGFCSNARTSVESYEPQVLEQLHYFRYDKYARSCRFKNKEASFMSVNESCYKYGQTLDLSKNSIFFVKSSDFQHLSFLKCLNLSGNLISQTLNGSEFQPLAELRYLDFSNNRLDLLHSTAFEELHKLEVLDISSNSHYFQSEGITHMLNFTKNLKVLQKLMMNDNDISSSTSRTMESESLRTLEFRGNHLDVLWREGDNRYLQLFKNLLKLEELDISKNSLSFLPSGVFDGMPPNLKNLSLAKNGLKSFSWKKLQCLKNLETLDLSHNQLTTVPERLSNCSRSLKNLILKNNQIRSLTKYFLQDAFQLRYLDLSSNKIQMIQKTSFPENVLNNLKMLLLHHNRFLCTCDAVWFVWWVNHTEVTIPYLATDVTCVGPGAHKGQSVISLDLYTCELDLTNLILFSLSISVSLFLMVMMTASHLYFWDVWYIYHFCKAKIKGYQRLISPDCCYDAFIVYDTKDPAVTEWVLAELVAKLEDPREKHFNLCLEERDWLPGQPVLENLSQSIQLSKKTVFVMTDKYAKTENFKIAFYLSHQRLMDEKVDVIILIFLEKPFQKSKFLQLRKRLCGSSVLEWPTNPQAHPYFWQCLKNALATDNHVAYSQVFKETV
The experiment in a line: Agonist activity at human TLR7 expressed in Ramos blue cells assessed as stimulation of NF-kB/AP-1 activity at 20 uM incubated for 18 hrs using quanti blue assay based SEAP reporter gene assay. An outline of the steps: (§1)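 Ramos-Blue control cells (TLR3/7/9 and Nod1, no Nod2; stable NF-κB/AP-1-inducible SEAP reporter) at 1 × 10^6 cells/mL, exposed 18 h to 20 μM compound. SEAP in supernatant read with QUANTI-Blue reagent (3 h, 37 °C), absorbance 640 nm; activity compared with untreated cells.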
On the technique in general: A reporter such as luciferase makes a cellular process visible.

In test [3] the test system is PBMC. The experiment in a line: Immunomodulatory activity in human PBMCs assessed as increase in PMA/ionomycin-induced IL-12p70 release at 20 uM incubated for 18 hrs by multiplexed cytokine assay. An outline of the steps:
(§2)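 Ficoll-isolated human PBMC, 1 × 10^6 cells per well, treated with 20 μM compound (DMSO ≤0.1%) plus PMA 3.33 ng/mL and ionomycin 500 nM for 18 h at 37 °C, 5% CO2. Cell-free supernatant cytokines measured by CBA human inflammatory kit on a flow cytometer against recombinant standards. Reported as % of PMA/ionomycin-only release; duplicates, three experiments, three donors.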

The subject of test [4] is PBMC. As to the kind of experiment: Immunomodulatory activity in human PBMCs assessed as increase in PMA/ionomycin-induced TNFalpha release at 20 uM incubated for 18 hrs by multiplexed cytokine assay. In a few lines:
as §2

Test [5] deals with PBMC. As to the kind of experiment: Immunomodulatory activity in human PBMCs assessed as increase in PMA/ionomycin-induced IL-1beta release at 20 uM incubated for 18 hrs by multiplexed cytokine assay. An outline of the steps: as §2
Test [6] concerns PBMC. The experiment in a line: Immunomodulatory activity in human PBMCs assessed as increase in PMA/ionomycin-induced IL10 release at 20 uM incubated for 18 hrs by multiplexed cytokine assay.
Test [7] deals with T2, Nucleotide-binding oligomerization domain-containing protein 1 (Homo sapiens) (UniProt Q9Y239).
T2 sequence (whole entry): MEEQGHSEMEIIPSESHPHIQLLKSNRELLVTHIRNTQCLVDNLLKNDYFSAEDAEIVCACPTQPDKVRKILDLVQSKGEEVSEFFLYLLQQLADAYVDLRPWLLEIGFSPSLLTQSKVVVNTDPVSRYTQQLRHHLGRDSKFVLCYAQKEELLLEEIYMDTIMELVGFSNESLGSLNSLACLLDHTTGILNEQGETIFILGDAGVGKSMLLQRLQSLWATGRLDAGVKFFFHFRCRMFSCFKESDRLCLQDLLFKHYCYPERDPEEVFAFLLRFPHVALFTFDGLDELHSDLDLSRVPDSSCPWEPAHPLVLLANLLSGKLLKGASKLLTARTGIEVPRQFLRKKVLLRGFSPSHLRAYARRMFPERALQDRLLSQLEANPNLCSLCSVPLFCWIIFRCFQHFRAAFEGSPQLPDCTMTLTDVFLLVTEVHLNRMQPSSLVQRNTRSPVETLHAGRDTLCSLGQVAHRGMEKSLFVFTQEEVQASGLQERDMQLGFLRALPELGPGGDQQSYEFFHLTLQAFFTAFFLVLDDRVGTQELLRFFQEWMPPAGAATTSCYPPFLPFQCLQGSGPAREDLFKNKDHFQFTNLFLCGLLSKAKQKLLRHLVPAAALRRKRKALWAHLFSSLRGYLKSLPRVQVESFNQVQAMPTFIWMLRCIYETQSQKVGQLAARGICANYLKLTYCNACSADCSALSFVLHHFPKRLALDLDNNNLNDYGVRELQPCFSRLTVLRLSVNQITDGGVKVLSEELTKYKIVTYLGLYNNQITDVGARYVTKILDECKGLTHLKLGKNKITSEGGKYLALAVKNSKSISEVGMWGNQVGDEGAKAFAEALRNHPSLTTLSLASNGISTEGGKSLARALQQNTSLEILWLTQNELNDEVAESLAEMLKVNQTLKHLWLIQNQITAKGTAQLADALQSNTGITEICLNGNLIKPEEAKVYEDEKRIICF
The experiment in a line: Agonist activity at human NOD1 expressed in Ramos blue cells assessed as stimulation of NF-kB/AP-1 activity at 20 uM incubated for 18 hrs using quanti blue assay based SEAP reporter gene assay. An outline of the steps:
as §1

For `CCOC(=O)CC[C@@H](NC(=O)[C@H](C)NC(=O)CCCCN1C(=O)c2ccccc2S1(=O)=O)C(N)=O`, the outcome (in test [1]; in test [2]; in the test with PBMC [3]; with PBMC [4]; with PBMC [5]; in the test on PBMC [6]) was inactive. For the same compound, the result in test [7] was inactive.
Turning to `CCOC(=O)CC[C@@H](NC(=O)[C@H](C)NC(=O)CNC(=O)c1cc2ccccc2[nH]1)C(=O)OCC`, the outcome (in test [1]; in the test on PBMC [3]; in the test with PBMC [4]; in the test with PBMC [5]) was Active. Further, the outcome (in test [2]; with PBMC [6]; in test [7]) was inactive.
For `CCCCOC(=O)[C@@H](CCC(N)=O)NC(=O)[C@H](C)NC(=O)[C@@H](C)O[C@H]1[C@H](O)[C@@H](CO)OC(O)[C@@H]1NC(C)=O` (stereo partly drawn) [MURABUTIDE], the result (in test [1]; in the test with PBMC [3]; with PBMC [4]; in the test with PBMC [5]) was Active. Further, the outcome (in test [2]; with PBMC [6]; in test [7]) was inactive.
With `CCOC(=O)CC[C@@H](NC(=O)[C@H](C)NC(=O)C1=C2c3ccccc3S(=O)(=O)N2CCC1)C(=O)OCC`, the outcome (in test [1]; with PBMC [3]; in the test with PBMC [5]) was Active. The result (in test [2]; in the test on PBMC [6]; in test [7]) was inactive.
As to `CCOC(=O)CC[C@@H](NC(=O)[C@H](C)NC(=O)COCCN1C(=O)c2ccccc2S1(=O)=O)C(=O)OCC`, the outcome (in test [2]; in the test with PBMC [3]; in the test on PBMC [4]; in the test with PBMC [5]; with PBMC [6]; in test [7]) was inactive.
As to `CCOC(=O)CC[C@@H](NC(=O)[C@H](C)NC(=O)COCCN1C(=O)c2ccccc2S1(=O)=O)C(N)=O`, the outcome (in test [1]; in test [2]; with PBMC [3]; in the test with PBMC [4]; in the test on PBMC [5]; with PBMC [6]) was inactive. For the same compound, the outcome in test [7] was inactive.
`CCOC(=O)CC[C@@H](NC(=O)[C@H](C)NC(=O)CCCCN1C(=O)c2ccccc2S1(=O)=O)C(=O)OCC`: the outcome (in test [2]; with PBMC [3]; with PBMC [4]; in the test with PBMC [5]; in the test on PBMC [6]; in test [7]) was inactive.
Consider `CCOC(=O)CC[C@@H](NC(=O)[C@H](C)NC(=O)CNC(=O)c1cc2ccccc2[nH]1)C(N)=O`, for which the result (in test [1]; in test [2]; in the test with PBMC [3]; in the test on PBMC [4]; in the test on PBMC [5]; in the test on PBMC [6]) was inactive. Also, the result in test [7] was inactive.
